This note sets out measurements from ChEMBL document CHEMBL4371053, “A novel tetrazole analogue of resveratrol is a potent anticancer agent” (Bioorg Med Chem Lett, 2019).

Active and inactive are the calls of the source. The calls are words filed in the database; no cut-off is given here.

One assay deals with SK-MEL-5. As to the kind of experiment: Growth inhibition of human SK-MEL-5 cells at 10 uM after 48 hrs by sulforhodamine B assay relative to control. The class given is functional. The conditions noted are these: SK-MEL-5, 48 h, values are per cent of control. Summed up:
(§1)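 NCI-60 single-dose screen. Cells exposed to 10⁻⁵ M or to vehicle for 48 h. Growth measured by sulforhodamine B optical density before and after exposure. Reported as percent growth relative to vehicle control and to time-zero cell number; negative values indicate cell kill.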

The test system of another assay is NCI-H460. Kind of assay: Growth inhibition of human NCI-H460 cells at 10 uM after 48 hrs by sulforhodamine B assay relative to control. The class given is functional. To be noted: NCI-H460, 48 h, values are per cent of control. In outline: as §1
(In general: Sulforhodamine B stains cellular protein and so reports cell mass.)

In a further assay the test system is OVCAR-3. As to the kind of experiment: Growth inhibition of human OVCAR3 cells at 10 uM after 48 hrs by sulforhodamine B assay relative to control. To be noted: OVCAR-3, 48 h, values are per cent of control. The class given is functional. Summed up:
as §1

A further assay has as its system A498. As to the kind of experiment: Growth inhibition of human A498 cells at 10 uM after 48 hrs by sulforhodamine B assay relative to control. The assay is classed as functional. The conditions noted are these: A498, 48 h, values are per cent of control. In outline: as §1
The next assay relates to KM12. As to the kind of experiment: Growth inhibition of human KM12 cells at 10 uM after 48 hrs by sulforhodamine B assay relative to control. To be noted: KM12, 48 h, values are per cent of control. The assay is classed as functional. In outline:
as §1

In another assay the test system is DU-145. Kind of assay: Growth inhibition of human DU145 cells at 10 uM after 48 hrs by sulforhodamine B assay relative to control. The assay is classed as functional. To be noted: DU-145, 48 h, values are per cent of control. In outline:
as §1

The next assay addresses Tubulin (Homo sapiens) (UniProt P68371+Q9H4B7+P0DPH7+P68366+Q13509+Q71U36+P04350+Q3ZCM7+P07437+P68363+Q9BQE3+Q6PEY2+Q13885+Q9BVA1+Q9BUF5). As to the kind of experiment: Inhibition of tubulin (unknown origin) polymerization at 2 uM by immunoblot analysis. The class given is protein-complex assay. Summed up:
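Cell-based assay. Cells were treated with compound at 1.0 and 2.0 μM. Polymerized tubulin (pellet) was separated from unpolymerized tubulin (supernatant), and both fractions were immunoblotted with anti-tubulin antibody.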
(In general: A western blot detects proteins with antibodies after separation by electrophoresis.)

For a further assay, the system named is NCI-H522. As to the kind of experiment: Growth inhibition of human NCI-H522 cells at 10 uM after 48 hrs by sulforhodamine B assay relative to control. The class given is functional. The conditions noted are these: NCI-H522, 48 h, values are per cent of control. Summed up: as §1
A further assay concerns MDA-MB-435. As to the kind of experiment: Growth inhibition of human MDA-MB-435 cells at 10 uM after 48 hrs by sulforhodamine B assay relative to control. The assay is classed as functional. The conditions noted are these: MDA-MB-435, 48 h, values are per cent of control. Summed up: as §1
A further assay relates to SF-539. As to the kind of experiment: Growth inhibition of human SF539 cells at 10 uM after 48 hrs by sulforhodamine B assay relative to control. The conditions noted are these: SF-539, 48 h, values are per cent of control. The class given is functional. In outline: as §1

For the compound `COc1ccc(/C=C(/c2cc(OC)c(OC)c(OC)c2)c2nnn[nH]2)cc1`, the growth, % of control at 10 µM worked out at 94.1% in the assay on SK-MEL-5; 110% with NCI-H460; 113% with OVCAR-3; 102% in the assay with A498; 102% in the assay on KM12; 108% with DU-145. Further, the values for the growth, % of control at 10 µM in the assay on NCI-H522 and in the assay with MDA-MB-435 were 90.3% and 100%, respectively. At Tubulin (Homo sapiens), the inhibition result was “Active”.
With `COc1ccc(/C=C(/c2ccc([N+](=O)[O-])cc2)c2nnn[nH]2)c2ccccc12`, the growth, % of control at 10 µM in the assay with SK-MEL-5 came out at 97.1%; in the assay with NCI-H460 it was 103%; with OVCAR-3, 112%; in the assay on A498, 112%; with KM12, 111%; in the assay on DU-145 it was 113%. For the same compound, the growth, % of control at 10 µM in the assay on NCI-H522 is 89.4%; in the assay with SF-539, 104%; in the assay on MDA-MB-435, 105%. For the same compound, the inhibition result at Tubulin (Homo sapiens) is “Active”.
As to `COc1ccc(/C(=C/c2cc(OC)c(OC)c(OC)c2)c2nnn[nH]2)cc1OC`, the growth, % of control at 10 µM turned out to be 96.4% with SK-MEL-5; 106% in the assay with NCI-H460; 118% with OVCAR-3; 89.5% with A498; 99.8% in the assay on KM12; 106% in the assay on DU-145. The growth, % of control at 10 µM in the assay on NCI-H522 is 90.2%; with SF-539, 96.2%; in the assay on MDA-MB-435, 102%.
